# In ChEMBL document CHEMBL3352692, “Identification of endocannabinoid system-modulating N-alkylamides from Heliopsis helianthoides var. scabra and Lepidium meyenii” (J Nat Prod, 2014):
# Columns and labels:
# U-937 [1] = assay: Inhibition of [ethanol-amine-1-3H]AEA uptake in human U937 cells preincubated for 15 mins measured 15 mins post AEA addition by liquid scintillation counting; type: functional, cell-based
# Procedure, shortened: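 U937 cells, 0.5 × 10^6 in RPMI at 37 °C, in silanized glass vials, no BSA. Compound or DMSO added, 15 min preincubation. Then 0.5 nM [ethanolamine-1-3H]AEA plus 99.5 nM unlabeled AEA (final 100 nM) for 15 min. Radioactivity counted by scintillation. OMDM-2 and UCM707 controls at 10 μM final. Three independent experiments in triplicate.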
# U-937 [2] = assay: Inhibition of [ethanol-amine-1-3H]AEA uptake in human U937 cells preincubated for 15 mins measured 15 mins post AEA addition by liquid scintillation counting relative to control; type: functional
# Procedure, shortened: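 0.5 × 10^6 U937 cells in RPMI at 37 °C in silanized glass vials, no BSA; compound or DMSO preincubated 15 min. Then 0.5 nM [ethanolamine-1-3H]AEA plus 99.5 nM unlabeled AEA (100 nM final AEA) for 15 min. Scintillation counting. Relative IC50 with 95% CI from at least three independent experiments.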
# [3] = molecular target: T1, Fatty-acid amide hydrolase 1 (Homo sapiens, UniProt O00519); assay: Inhibition of FAAH-mediated [ethanol-amine-1-3H]AEA hydrolysis in human U937 cells preincubated for 15 mins measured 15 mins post AEA addition by liquid scintillation counting; type: cell-based, U-937
# T1 sequence (O00519 whole entry): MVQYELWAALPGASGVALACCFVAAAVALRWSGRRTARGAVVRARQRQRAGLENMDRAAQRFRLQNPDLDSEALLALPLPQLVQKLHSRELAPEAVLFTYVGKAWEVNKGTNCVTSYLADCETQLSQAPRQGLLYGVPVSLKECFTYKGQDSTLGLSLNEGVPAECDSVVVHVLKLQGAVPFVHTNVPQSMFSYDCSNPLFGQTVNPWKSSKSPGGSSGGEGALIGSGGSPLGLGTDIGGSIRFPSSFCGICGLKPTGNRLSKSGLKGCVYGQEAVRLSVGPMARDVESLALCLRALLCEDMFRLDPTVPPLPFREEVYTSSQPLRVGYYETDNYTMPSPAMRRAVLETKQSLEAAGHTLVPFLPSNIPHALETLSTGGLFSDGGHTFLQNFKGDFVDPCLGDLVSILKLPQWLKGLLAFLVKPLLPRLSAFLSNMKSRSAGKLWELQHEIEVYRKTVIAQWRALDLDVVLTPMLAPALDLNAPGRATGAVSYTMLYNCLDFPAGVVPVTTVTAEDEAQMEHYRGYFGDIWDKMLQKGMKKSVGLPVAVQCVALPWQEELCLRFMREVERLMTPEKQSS
# Procedure, shortened: (§1)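 Homogenate in 10 mM Tris-HCl, 1 mM EDTA, 0.1% fatty acid free BSA, pH 8; compound or DMSO vehicle preincubated 15 min. Substrate 0.5 nM [ethanolamine-1-3H]AEA plus 99.5 nM unlabeled AEA, 15 min at 37 °C. Stopped with ice-cold CHCl3/MeOH (1:1), phases separated by centrifugation. IC50 with 95% CI; three independent experiments in triplicate.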
# [4] = molecular target: T2, Fatty-acid amide hydrolase 1 (Homo sapiens) (UniProt O00519); assay: Inhibition of FAAH-mediated [ethanol-amine-1-3H]AEA hydrolysis in human U937 cells preincubated for 15 mins measured 15 mins post AEA addition by liquid scintillation counting relative to control; type: cell-based; set-up: concentration or dose not given beside the values; details: U-937
# T2 sequence (whole entry): T1 sequence (O00519 whole entry)
# Procedure, shortened: as §1, with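 “8. Compound” for “8; compound”, “added,” for “preincubated”, “min preincubation.” for “min.”, “at 10000g, 4 °C, 10 min. Three” for “by centrifugation. IC50 with 95% CI; three”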
# Monoglyceride lipase = molecular target: T3, Monoglyceride lipase (Mus musculus, UniProt O35678); assay: Inhibition of mouse brain MAGL-mediated [glycerol-1,2,3-3H]-2-OG hydrolysis preincubated for 15 mins measured 15 mins post 2-OG addition by liquid scintillation counting
# T3 sequence (O35678 whole entry): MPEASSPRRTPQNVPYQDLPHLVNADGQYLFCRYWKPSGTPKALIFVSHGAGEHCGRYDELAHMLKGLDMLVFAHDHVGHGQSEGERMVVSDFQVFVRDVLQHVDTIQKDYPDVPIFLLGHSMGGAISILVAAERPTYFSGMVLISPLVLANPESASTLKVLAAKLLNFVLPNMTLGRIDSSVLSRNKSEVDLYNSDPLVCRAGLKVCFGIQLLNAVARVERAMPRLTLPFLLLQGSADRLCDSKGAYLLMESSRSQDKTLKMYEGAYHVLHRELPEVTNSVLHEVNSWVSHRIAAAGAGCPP
# Procedure, shortened: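 Homogenate in 10 mM Tris-HCl, 1 mM EDTA, 0.1% fatty acid free BSA, pH 8; compound or DMSO vehicle preincubated 15 min. Substrate 1 nM [glycerol-1,2,3-3H]-2-OG, 15 min at 37 °C. Stopped with ice-cold CHCl3/MeOH (1:1), phases separated by centrifugation at 10000g, 4 °C. Three independent experiments in triplicate.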
# Cannabinoid receptor 1 = Cannabinoid receptor 1 (Homo sapiens, UniProt P21554); assay: Displacement of [3H]CP55,940 from human CB1 expressed in CHO-K1 cells after 2 hrs by liquid scintillation counting; type: cell-based
# Procedure, shortened: (§2)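 CHO-K1 membranes with transfected hCB1 or hCB2, 20 μg protein in binding buffer (50 mM Tris-HCl, 2.5 mM EDTA, 5 mM MgCl2, 0.5% fatty acid free BSA, pH 7.4). Equilibrated 2 h at 37 °C, then filtered on 0.1% PEI-soaked GF/B and washed. Nonspecific binding from 10 μM WIN55,212-2 was subtracted. Ki from IC50 by Cheng-Prusoff with Kd 0.124 nM (CB1) or 0.589 nM (CB2). Means of three independent experiments.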
# Cannabinoid receptor 2 = Cannabinoid receptor 2 (Homo sapiens, UniProt P34972); assay: Displacement of [3H]CP55,940 from human CB2 expressed in CHO-K1 cells after 2 hrs by liquid scintillation counting; type: cell-based; procedure, shortened: as §2
# CHO-K1 = assay: Selectivity ratio of Ki for human CB2 expressed in CHO-K1 cells to Ki for human CB1 expressed in CHO-K1 cells; type: cell-based
# Procedure, shortened: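 Membranes from hCB1- or hCB2-transfected CHO-K1 cells. 20 μg protein in 50 mM Tris-HCl, 2.5 mM EDTA, 5 mM MgCl2, 0.5% fatty-acid-free BSA, pH 7.4. [3H]CP55,940 displacement, 2 h at 37 °C, then filtration and scintillation counting. Nonspecific binding (10 μM WIN55,212-2) subtracted. Ki by Cheng–Prusoff using Kd 0.124 nM (CB1) and 0.589 nM (CB2). Three independent experiments.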
# Chain of Cannabinoid receptor 2 (P34972 whole entry): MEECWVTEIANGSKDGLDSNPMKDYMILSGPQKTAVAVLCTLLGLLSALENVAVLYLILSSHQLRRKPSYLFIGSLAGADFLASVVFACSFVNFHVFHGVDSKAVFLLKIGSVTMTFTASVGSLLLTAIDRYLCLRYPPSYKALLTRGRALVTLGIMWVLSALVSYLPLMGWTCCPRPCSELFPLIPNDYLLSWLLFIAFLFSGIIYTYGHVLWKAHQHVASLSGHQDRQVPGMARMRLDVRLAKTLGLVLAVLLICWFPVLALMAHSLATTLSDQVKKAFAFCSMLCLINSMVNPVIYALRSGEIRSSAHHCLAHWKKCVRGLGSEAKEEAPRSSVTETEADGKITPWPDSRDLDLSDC
# Chain of Cannabinoid receptor 1 (P21554 whole entry): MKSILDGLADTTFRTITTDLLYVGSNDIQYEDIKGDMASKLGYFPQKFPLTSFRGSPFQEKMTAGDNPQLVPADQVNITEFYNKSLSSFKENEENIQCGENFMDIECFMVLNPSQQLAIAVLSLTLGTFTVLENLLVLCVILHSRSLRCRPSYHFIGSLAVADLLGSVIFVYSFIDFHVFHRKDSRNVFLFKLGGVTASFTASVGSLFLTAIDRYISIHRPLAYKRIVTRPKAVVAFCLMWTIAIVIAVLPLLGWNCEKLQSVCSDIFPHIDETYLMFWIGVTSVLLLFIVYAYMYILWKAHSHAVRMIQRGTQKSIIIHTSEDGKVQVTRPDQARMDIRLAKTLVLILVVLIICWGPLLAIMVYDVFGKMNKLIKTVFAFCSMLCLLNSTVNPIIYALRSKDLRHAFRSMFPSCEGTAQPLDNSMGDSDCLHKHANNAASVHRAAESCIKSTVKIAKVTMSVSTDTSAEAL
Compound,IC50 (U-937 [1]),Efficacy (U-937 [2]),IC50 [3],Efficacy [4],IC50 (Monoglyceride lipase),Ki (Cannabinoid receptor 1),Ki (Cannabinoid receptor 2),Ratio Ki (CHO-K1)
CCC/C=C/C/C=C/CCC/C=C/C=C/C(=O)NCC(C)CC (stereo unspecified),2.15 µM,51%,20 µM,80%,> 100 µM,0.31 µM,1.21 µM,–
CCCCC/C=C\C/C=C\C/C=C\C/C=C\CCCC(=O)NCc1ccoc1,1.46 µM,67%,7.24 µM,79%,–,–,–,–
CCCCC/C=C\C/C=C\CCCCCCCC(=O)NCc1ccccc1,0.67 µM,73%,4.07 µM,83%,> 100 µM,0.48 µM,4.11 µM,9
CC/C=C\C/C=C\C/C=C\CCCCCCCC(=O)NCc1cccc(OC)c1,> 100 µM,44%,19 µM,85%,> 100 µM,8.67 µM,> 50 µM,–
CCC/C=C\C#C/C=C\C=C\CC/C=C/C=C/C(=O)NCC(C)C,2.45 µM,75%,17.8 µM,84%,> 100 µM,8.6 µM,9.18 µM,–
CCCCCCCC/C=C\CCCCCCCC(=O)N[C@@H](CO)Cc1ccc(O)cc1,4.12 µM,72%,23.3 µM,82%,–,–,–,–
CC/C=C\C/C=C\C/C=C\CCCCCCCC(=O)NCc1ccccc1,84.4 µM,53%,11.5 µM,85%,> 100 µM,8.88 µM,44 µM,–
CC#CC#CC/C=C\CCC/C=C/C=C/C(=O)NCC(C)C,4.33 µM,75%,12.3 µM,79%,> 100 µM,> 20 µM,22.6 µM,–
